Measured values: ChEMBL document CHEMBL2390921, “A novel benzazepinone sodium channel blocker with oral efficacy in a rat model of neuropathic pain” (Bioorg Med Chem Lett, 2013)

What was measured:
Rattus norvegicus [1] = experiment: Dose normalized AUC in Sprague-Dawley rat at 3 mg/kg, po; type: ADME, organism-based; parameters: dose 3 mg/kg, route oral; details: in vivo
How it was run: (§1)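 Fasted male Sprague–Dawley rats (n = 3 per route) were dosed with 1.5 mg/mL solutions in PEG300/water or DMSO/PEG300/water, either 1.0 mg/kg iv via femoral-vein cannula or 3.0 mg/kg by oral gavage. Blood was sampled at 5 min (iv only), 15 and 30 min, and 1, 2, 4, 6 and 8 h. Plasma levels were measured by LC–MS/MS after acetonitrile protein precipitation.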

[2] = Oral bioavailability in Sprague-Dawley rat at 3 mg/kg; type: ADME, organism-based; details: in vivo; how it was run: as §1
[3] = Plasma clearance in Sprague-Dawley rat at 3 mg/kg, po and 1 mg/kg, iv; type: ADME, organism-based; how it was run: as §1
[4] = Half life in Sprague-Dawley rat at 3 mg/kg, po and 1 mg/kg, iv; type: ADME, organism-based; details: in vivo; how it was run: as §1
[5] = target: Sodium channel protein type 9 subunit alpha (Homo sapiens, UniProt Q15858); experiment: Inhibition of human NaV1.7 channel expressed in HEK293 cells by FRET assay; type: cell-based
Chain of Sodium channel protein type 9 subunit alpha (Q15858 whole entry): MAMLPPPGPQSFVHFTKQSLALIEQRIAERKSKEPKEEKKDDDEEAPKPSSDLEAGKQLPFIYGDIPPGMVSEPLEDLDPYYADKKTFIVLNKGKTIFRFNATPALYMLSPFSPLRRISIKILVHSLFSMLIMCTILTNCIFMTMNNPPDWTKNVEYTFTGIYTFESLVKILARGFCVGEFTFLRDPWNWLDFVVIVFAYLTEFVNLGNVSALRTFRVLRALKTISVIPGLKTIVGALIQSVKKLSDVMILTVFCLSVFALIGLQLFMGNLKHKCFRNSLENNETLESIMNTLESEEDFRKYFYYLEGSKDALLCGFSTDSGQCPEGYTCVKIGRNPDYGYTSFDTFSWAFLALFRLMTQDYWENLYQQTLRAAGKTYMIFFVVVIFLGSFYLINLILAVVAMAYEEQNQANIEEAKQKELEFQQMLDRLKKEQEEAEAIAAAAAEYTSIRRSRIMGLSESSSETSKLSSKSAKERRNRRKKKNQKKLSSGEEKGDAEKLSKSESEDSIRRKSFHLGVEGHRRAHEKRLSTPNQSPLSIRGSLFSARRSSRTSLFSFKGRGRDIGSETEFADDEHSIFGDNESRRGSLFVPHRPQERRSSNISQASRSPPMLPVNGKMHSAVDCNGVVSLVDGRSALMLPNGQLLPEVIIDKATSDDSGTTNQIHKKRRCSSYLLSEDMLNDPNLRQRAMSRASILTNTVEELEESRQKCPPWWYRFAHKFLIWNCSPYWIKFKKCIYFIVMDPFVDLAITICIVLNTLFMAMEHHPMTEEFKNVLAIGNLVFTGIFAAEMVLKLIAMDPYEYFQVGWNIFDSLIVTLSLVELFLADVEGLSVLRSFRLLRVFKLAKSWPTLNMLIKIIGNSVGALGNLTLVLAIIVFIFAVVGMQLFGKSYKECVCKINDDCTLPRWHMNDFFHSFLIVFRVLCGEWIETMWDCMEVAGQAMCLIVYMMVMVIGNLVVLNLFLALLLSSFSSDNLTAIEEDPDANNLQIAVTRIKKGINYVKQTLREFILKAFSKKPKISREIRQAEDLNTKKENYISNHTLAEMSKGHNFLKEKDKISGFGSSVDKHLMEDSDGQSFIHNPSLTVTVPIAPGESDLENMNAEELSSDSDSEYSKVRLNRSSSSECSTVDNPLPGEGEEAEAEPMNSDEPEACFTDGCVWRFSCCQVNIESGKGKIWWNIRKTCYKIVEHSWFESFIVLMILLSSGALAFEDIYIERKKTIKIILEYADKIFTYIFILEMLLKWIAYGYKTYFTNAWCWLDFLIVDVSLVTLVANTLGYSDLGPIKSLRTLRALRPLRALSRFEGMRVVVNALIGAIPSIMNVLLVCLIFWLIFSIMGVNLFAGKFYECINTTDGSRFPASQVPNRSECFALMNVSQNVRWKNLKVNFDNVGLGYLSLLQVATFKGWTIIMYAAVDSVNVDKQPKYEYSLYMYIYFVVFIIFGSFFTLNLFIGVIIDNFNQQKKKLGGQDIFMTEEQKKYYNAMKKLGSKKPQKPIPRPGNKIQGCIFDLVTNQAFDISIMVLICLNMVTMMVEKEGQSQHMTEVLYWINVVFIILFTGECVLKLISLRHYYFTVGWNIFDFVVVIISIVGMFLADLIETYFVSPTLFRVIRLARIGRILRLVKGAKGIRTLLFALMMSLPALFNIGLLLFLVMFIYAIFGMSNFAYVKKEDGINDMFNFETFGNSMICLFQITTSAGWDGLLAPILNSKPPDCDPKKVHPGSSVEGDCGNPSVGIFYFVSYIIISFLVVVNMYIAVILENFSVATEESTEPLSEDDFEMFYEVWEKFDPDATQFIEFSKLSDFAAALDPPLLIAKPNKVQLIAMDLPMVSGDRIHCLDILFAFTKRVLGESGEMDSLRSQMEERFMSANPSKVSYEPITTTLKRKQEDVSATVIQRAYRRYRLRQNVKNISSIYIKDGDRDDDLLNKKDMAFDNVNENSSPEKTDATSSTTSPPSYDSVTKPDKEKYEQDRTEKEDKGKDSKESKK
How it was run: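 HEK293 cells stably expressing human Nav1.7. Channel block was read in a functional membrane-potential assay based on FRET between two membrane-associated dyes; IC50 determined.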

hERG (KCNH2) = hERG (KCNH2) (Homo sapiens, UniProt Q12809); experiment: Displacement of [35S]-MK0499 from human ERG expressed in HEK293 cell membranes at 10 uM after 2 hrs by liquid scintillation counting analysis relative to control; details: membranes of HEK293 cells that express human ERG, probe [35S]-MK0499
Chain of hERG (KCNH2) (Q12809 whole entry): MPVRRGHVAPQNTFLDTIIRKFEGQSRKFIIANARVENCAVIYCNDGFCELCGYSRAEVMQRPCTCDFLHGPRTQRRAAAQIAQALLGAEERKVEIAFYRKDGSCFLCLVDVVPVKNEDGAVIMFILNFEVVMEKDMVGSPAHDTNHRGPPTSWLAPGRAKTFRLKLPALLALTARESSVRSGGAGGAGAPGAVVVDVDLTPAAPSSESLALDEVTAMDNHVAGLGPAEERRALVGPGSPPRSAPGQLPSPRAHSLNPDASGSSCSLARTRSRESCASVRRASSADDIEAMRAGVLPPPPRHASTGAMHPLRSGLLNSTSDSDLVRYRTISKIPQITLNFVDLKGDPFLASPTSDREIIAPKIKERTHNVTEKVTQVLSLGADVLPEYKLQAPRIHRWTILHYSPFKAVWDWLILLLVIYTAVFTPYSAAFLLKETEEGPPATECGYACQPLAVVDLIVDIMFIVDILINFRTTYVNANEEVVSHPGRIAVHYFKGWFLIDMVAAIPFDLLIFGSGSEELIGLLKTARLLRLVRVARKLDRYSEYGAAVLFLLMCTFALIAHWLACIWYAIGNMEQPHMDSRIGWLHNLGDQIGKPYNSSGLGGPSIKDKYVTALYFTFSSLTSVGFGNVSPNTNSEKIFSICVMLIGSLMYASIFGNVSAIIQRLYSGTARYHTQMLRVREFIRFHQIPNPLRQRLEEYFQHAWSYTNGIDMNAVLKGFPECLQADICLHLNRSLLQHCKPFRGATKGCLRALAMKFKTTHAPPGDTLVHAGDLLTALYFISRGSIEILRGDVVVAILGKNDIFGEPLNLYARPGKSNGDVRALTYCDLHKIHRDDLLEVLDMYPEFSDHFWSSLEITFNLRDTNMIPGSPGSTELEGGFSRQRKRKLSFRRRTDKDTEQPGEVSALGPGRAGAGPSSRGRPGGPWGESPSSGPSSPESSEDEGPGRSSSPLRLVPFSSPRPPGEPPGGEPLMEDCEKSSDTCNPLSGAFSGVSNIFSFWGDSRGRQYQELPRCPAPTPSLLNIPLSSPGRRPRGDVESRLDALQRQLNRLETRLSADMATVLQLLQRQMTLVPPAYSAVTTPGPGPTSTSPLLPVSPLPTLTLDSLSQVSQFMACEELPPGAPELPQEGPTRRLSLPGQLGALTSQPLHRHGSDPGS
How it was run: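 hERG binding assay measuring displacement of 35S-labelled MK-0499, a known hERG blocker.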

Rattus norvegicus [6] = experiment: Analgesic activity in rat spinal nerve ligation neuropathic pain model assessed as reversal of allodynia at 30 mg/kg, po measured at 2 hrs relative to control; type: functional
How it was run: (§2)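 Rat spinal nerve ligation model. Seven days after surgery, rats received a single oral dose (3, 10 or 30 mg/kg) of test agent or vehicle. Tactile allodynia was scored at 2, 4, 8 and 24 h post-dose with calibrated von Frey filaments using an up-down paradigm. Threshold is the force giving a 50% withdrawal rate. %MPE = (post-compound − post-SNL)/(pre-SNL − post-SNL) × 100, where 100% is full reversal.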

Rattus norvegicus [7] = experiment: Analgesic activity in po dosed rat spinal nerve ligation neuropathic pain model assessed as reversal of allodynia measured at 2 to 4 hrs; type: functional; how it was run: as §2
Rattus norvegicus [8] = experiment: Neurotoxicity in rat assessed as reduction in latency time at => 30 mg/kg, po after 2 hrs by rotarod test relative to vehicle-treated control; type: toxicity, organism-based; parameters: dose 30 mg/kg, route oral; scale not given: the % may be the effect or the level left; details: in vivo
How it was run: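 Rats trained on rotarod 3 min at 10 rpm; single oral dose of test compound or vehicle (30 or 100 mg/kg); tested at 2 and 4 h post-dose with speed at 10 rpm for 60 s then accelerated to 60 rpm; time to fall after start of acceleration recorded. Significant impairment defined as >20% reduction in latency time.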

CC(C)N1C(=O)[C@H](NC(=O)[C@@H](Cc2ccccc2F)NC(=O)c2ccc(F)cc2C(F)(F)F)CCc2cc(Cl)ccc21
AUC/dose (Rattus norvegicus [1]): 0.58 µM·h/mg/kg

CC(C)N1C(=O)[C@H](NC(=O)[C@@H](Cc2ccccc2F)NC(=O)c2ccc(F)cc2C(F)(F)F)CCc2cc(F)ccc21
bioavailability [2]: 56%
clearance [3]: 36 mL/min/kg
half-life [4]: 1.7 h
AUC/dose (Rattus norvegicus [1]): 0.45 µM·h/mg/kg
IC50 [5]: 254 nM
inhibition at 2 h, 10 µM (hERG (KCNH2)): 36%

Cc1cccc(C)c1OCC(C)N (stereo not drawn) [MEXILETINE]
Activity (Rattus norvegicus [6]): 42%
ED50 (Rattus norvegicus [7]): 45 mg/kg

CC(C)N1C(=O)[C@H](NC(=O)[C@@H](Cc2ccccc2F)NC(=O)C2CC2C(F)(F)F)CCc2c(F)c(F)cc(F)c21 (stereo partly drawn)
bioavailability [2]: 62%
clearance [3]: 23 mL/min/kg
half-life [4]: 2.2 h
AUC/dose (Rattus norvegicus [1]): 0.79 µM·h/mg/kg
IC50 [5]: 137 nM
inhibition at 2 h, 10 µM (hERG (KCNH2)): 2%

CC(C)N1C(=O)[C@H](NC(=O)[C@@H](Cc2ccccc2OC(F)(F)F)NC(=O)OC(C)(C)C)CCc2c(F)c(F)cc(F)c21
IC50 [5]: 67 nM
inhibition at 2 h, 10 µM (hERG (KCNH2)): 24%

CC(C)N1C(=O)[C@H](NC(=O)[C@@H](Cc2ccccc2F)NC(=O)c2ccccn2)CCc2c(F)c(F)cc(F)c21
IC50 [5]: 443 nM
inhibition at 2 h, 10 µM (hERG (KCNH2)): 22%

CC(C)N1C(=O)[C@H](NC(=O)[C@@H](Cc2ccccc2OC(F)(F)F)NC(=O)OC(C)(C)C)CCc2cc(C(F)(F)F)ccc21
bioavailability [2]: 59%
clearance [3]: 39 mL/min/kg
half-life [4]: 1.9 h
AUC/dose (Rattus norvegicus [1]): 0.41 µM·h/mg/kg
IC50 [5]: 181 nM
inhibition at 2 h, 10 µM (hERG (KCNH2)): 7%

CC(C)N1C(=O)[C@H](NC(=O)[C@@H](Cc2ccccc2F)NC(=O)c2ccc(F)cc2C(F)(F)F)CCc2cc(F)cc(F)c21
bioavailability [2]: 31%
clearance [3]: 21 mL/min/kg
half-life [4]: 1.9 h
AUC/dose (Rattus norvegicus [1]): 0.42 µM·h/mg/kg
IC50 [5]: 264 nM
inhibition at 2 h, 10 µM (hERG (KCNH2)): 34%

CC1CC1N1C(=O)[C@H](NC(=O)[C@@H](Cc2ccccc2F)NC(=O)c2ccc(F)cc2C(F)(F)F)CCc2c(F)c(F)cc(F)c21 (stereo partly drawn)
IC50 [5]: 131 nM
inhibition at 2 h, 10 µM (hERG (KCNH2)): 44%

CC(C)N1C(=O)[C@H](NC(=O)[C@@H](Cc2ccccc2OC(F)(F)F)NC(=O)OC(C)(C)C)CCc2ccc(F)cc21
bioavailability [2]: 20%
clearance [3]: 29 mL/min/kg
half-life [4]: 2.5 h
AUC/dose (Rattus norvegicus [1]): 0.2 µM·h/mg/kg
IC50 [5]: 18 nM
inhibition at 2 h, 10 µM (hERG (KCNH2)): 26%

CC(C)N1C(=O)[C@H](NC(=O)[C@@H](Cc2ccccc2OC(F)(F)F)NC(=O)OC(C)(C)C)CCc2cccc(F)c21
bioavailability [2]: 27%
clearance [3]: 21 mL/min/kg
half-life [4]: 2.7 h
AUC/dose (Rattus norvegicus [1]): 0.39 µM·h/mg/kg
IC50 [5]: 70 nM
inhibition at 2 h, 10 µM (hERG (KCNH2)): 24%

CC(C)N1C(=O)[C@H](NC(=O)[C@@H](Cc2ccccc2OC(F)(F)F)NC(=O)OC(C)(C)C)CCc2ccc(C(F)(F)F)cc21
bioavailability [2]: 21%
clearance [3]: 26 mL/min/kg
half-life [4]: 1.3 h
AUC/dose (Rattus norvegicus [1]): 0.22 µM·h/mg/kg
IC50 [5]: 494 nM
inhibition at 2 h, 10 µM (hERG (KCNH2)): 19%

CC(C)N1C(=O)[C@H](NC(=O)[C@@H](Cc2ccccc2OC(F)(F)F)NC(=O)OC(C)(C)C)CCc2ccccc21
AUC/dose (Rattus norvegicus [1]): 0.31 µM·h/mg/kg

CC(C)N1C(=O)[C@H](NC(=O)[C@@H](Cc2ccccc2OC(F)(F)F)NC(=O)OC(C)(C)C)CCc2cc(Cl)ccc21
AUC/dose (Rattus norvegicus [1]): 0.71 µM·h/mg/kg

CC1CC1N1C(=O)[C@H](NC(=O)[C@@H](Cc2ccccc2F)NC(=O)C2CC2C(F)(F)F)CCc2c(F)c(F)cc(F)c21 (stereo partly drawn)
IC50 [5]: 101 nM
inhibition at 2 h, 10 µM (hERG (KCNH2)): 54%

NCC1(CC(=O)O)CCCCC1 [GABAPENTIN]
Activity (Rattus norvegicus [8]): > 20%
Activity (Rattus norvegicus [6]): 36%
ED50 (Rattus norvegicus [7]): 50 mg/kg

CC(C)N1C(=O)[C@H](NC(=O)[C@@H](Cc2ccccc2F)NC(=O)c2ccccc2C(F)(F)F)CCc2c(F)c(F)cc(F)c21
IC50 [5]: 229 nM
inhibition at 2 h, 10 µM (hERG (KCNH2)): 10%

CC(C)N1C(=O)[C@H](NC(=O)[C@@H](Cc2ccccc2OC(F)(F)F)NC(=O)OC(C)(C)C)CCc2cc(F)cc(F)c21
bioavailability [2]: 30%
clearance [3]: 17 mL/min/kg
half-life [4]: 2.7 h
AUC/dose (Rattus norvegicus [1]): 0.54 µM·h/mg/kg
IC50 [5]: 57 nM
inhibition at 2 h, 10 µM (hERG (KCNH2)): 21%

CC(C)N1C(=O)[C@H](NC(=O)[C@@H](Cc2ccccc2F)NC(=O)c2ccc(F)cc2C(F)(F)F)CCc2cc(C(F)(F)F)ccc21
bioavailability [2]: 75%
clearance [3]: 33 mL/min/kg
half-life [4]: 2.5 h
AUC/dose (Rattus norvegicus [1]): 0.6 µM·h/mg/kg
IC50 [5]: 359 nM
inhibition at 2 h, 10 µM (hERG (KCNH2)): 10%

CC(C)N1C(=O)[C@H](NC(=O)[C@@H](Cc2ccccc2F)NC(=O)c2ccc(F)cc2C(F)(F)F)CCc2cc(Cl)cc(F)c21
bioavailability [2]: 74%
clearance [3]: 21 mL/min/kg
half-life [4]: 1.9 h
AUC/dose (Rattus norvegicus [1]): 0.93 µM·h/mg/kg
IC50 [5]: 260 nM
inhibition at 2 h, 10 µM (hERG (KCNH2)): 17%

CC(C)N1C(=O)[C@H](NC(=O)[C@@H](Cc2ccccc2F)NC(=O)c2ccc(F)cc2C(F)(F)F)CCc2c(F)c(F)cc(F)c21
bioavailability [2]: 68%
clearance [3]: 19 mL/min/kg
half-life [4]: 5.6 h
AUC/dose (Rattus norvegicus [1]): 1 µM·h/mg/kg
IC50 [5]: 103 nM
inhibition at 2 h, 10 µM (hERG (KCNH2)): 20%

O=C(N[C@H](Cc1ccccc1F)C(=O)N[C@@H]1CCc2c(F)c(F)cc(F)c2N(C2CC2)C1=O)c1ccc(F)cc1C(F)(F)F
IC50 [5]: 85 nM
inhibition at 2 h, 10 µM (hERG (KCNH2)): 31%

CC1CC1C(=O)N[C@H](Cc1ccccc1F)C(=O)N[C@@H]1CCc2c(F)c(F)cc(F)c2N(C(C)C)C1=O (stereo partly drawn)
bioavailability [2]: 47%
clearance [3]: 35 mL/min/kg
half-life [4]: 0.8 h
AUC/dose (Rattus norvegicus [1]): 0.44 µM·h/mg/kg
IC50 [5]: 103 nM
inhibition at 2 h, 10 µM (hERG (KCNH2)): 0%

CC(C)N1C(=O)[C@H](NC(=O)[C@@H](Cc2ccccc2OC(F)(F)F)NC(=O)OC(C)(C)C)CCc2cc(F)ccc21
bioavailability [2]: 35%
clearance [3]: 16 mL/min/kg
half-life [4]: 2.3 h
AUC/dose (Rattus norvegicus [1]): 0.66 µM·h/mg/kg
IC50 [5]: 34 nM
inhibition at 2 h, 10 µM (hERG (KCNH2)): 24%
